According to ChEMBL document CHEMBL1806492, “Generation of 'Unnatural Natural Product' library and identification of a small molecule inhibitor of XIAP” (Bioorg Med Chem, 2011):
pKi: −log10 of the molar value. Activity calls are given as the source filed them. No cut-off for these calls is given here. Residues, ends and D or L forms follow the SMILES beside them. *: point of attachment. Cbz = O=C(OCc1ccccc1)*; CH2F = FC*

What was measured:
[1] = system: HeLa; assay: Suppression of camptothecin-induced apoptosis in human HeLa cells assessed as reduction in DNA fragmentation at 100 uM after 24 hrs by propidium iodide-staining based FACS assay; type: functional, cell-based
Method in brief: (§1)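 HeLa cells seeded at 1×10^5 cells/well, cultured overnight, treated with test compounds at various concentrations for 24 h. Nuclei stained with propidium iodide; cell death scored by flow cytometry as the sub-G1 (fragmented DNA) population.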

[2] = system: HeLa; assay: Suppression of staurosporine-induced apoptosis in human HeLa cells assessed as reduction in DNA fragmentation at 100 uM after 24 hrs by propidium iodide-staining based FACS assay; type: functional, cell-based; method in brief: as §1
[3] = system: HeLa; assay: Induction of sensitization of human HeLa cells to staurosporine-induced apoptosis assessed as induction DNA fragmentation at 10 uM after 24 hrs by propidium iodide-staining based FACS assay; type: functional, cell-based
Method in brief: (§2)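 HeLa cells seeded at 1×10^5 cells/well and cultured overnight, then exposed to various concentrations of test compounds for 24 h. Nuclei stained with propidium iodide. Cell death measured by flow cytometry as DNA fragmentation, read as the sub-G1 population.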

[4] = biological target: E3 ubiquitin-protein ligase XIAP (Homo sapiens) (UniProt P98170); assay: Inhibition of human GST-tagged XIAP binding to active human caspase-3 at 3 uM after 1 hrs by GST pull-down assay
[5] = biological target: E3 ubiquitin-protein ligase XIAP (Homo sapiens) (UniProt P98170); assay: Inhibition of human recombinant GST tagged XIAP expressed in Escherichia coli assessed as restoration of XIAP-mediated suppression of caspase-3 activity after 1 hrs using fluorogenic tetrapeptide Ac-DEVD-AFC substrate by caspase de-repression assay
[6] = system: HeLa; assay: Induction of sensitization of human HeLa cells to camptothecin-induced apoptosis assessed as induction DNA fragmentation at 10 uM after 24 hrs by propidium iodide-staining based FACS assay; type: functional, cell-based; method in brief: as §2
[7] = biological target: T1, Caspase-3 (Homo sapiens) (UniProt P42574); assay: Effect on human caspase-3 activity at 10 uM in the absence of XIAP after 1 hrs using fluorogenic tetrapeptide Ac-DEVD-AFC as substrate
T1 sequence (whole entry): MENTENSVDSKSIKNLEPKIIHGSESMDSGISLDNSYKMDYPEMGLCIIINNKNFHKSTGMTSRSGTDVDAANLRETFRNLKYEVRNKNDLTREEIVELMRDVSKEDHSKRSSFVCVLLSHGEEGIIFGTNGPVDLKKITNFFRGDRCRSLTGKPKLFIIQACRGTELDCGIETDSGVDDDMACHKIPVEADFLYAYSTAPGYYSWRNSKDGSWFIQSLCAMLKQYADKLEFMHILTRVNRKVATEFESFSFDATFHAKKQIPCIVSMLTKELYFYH

[8] = system: HeLa; assay: Induction of sensitization of human HeLa cells to staurosporine-induced apoptosis at 10 uM after 48 hrs by trypan blue dye exclusion assay; type: functional, cell-based
Method in brief: (§3)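 HeLa cells seeded at 2×10^4 cells/well, cultured overnight, then exposed to test compounds at various concentrations for 48 h. Viable cells counted by trypan blue dye exclusion.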

[9] = system: HeLa; assay: Induction of sensitization of human HeLa cells to camptothecin-induced apoptosis at 10 uM after 48 hrs by trypan blue dye exclusion assay; type: functional, cell-based; method in brief: as §3
[10] = biological target: Protein kinase C gamma type (Homo sapiens, UniProt P05129); assay: Inhibition of [3H]PDBu binding to PKCgamma-C1A domain peptide
[11] = biological target: Protein kinase C beta type (Homo sapiens, UniProt P05771); assay: Inhibition of [3H]PDBu binding to PKCbeta-C1A domain peptide
[12] = biological target: T2, Protein kinase C epsilon type (Homo sapiens, UniProt Q02156); assay: Inhibition of [3H]PDBu binding to PKCepsilon-C1B domain peptide
T2 sequence (Q02156 whole entry): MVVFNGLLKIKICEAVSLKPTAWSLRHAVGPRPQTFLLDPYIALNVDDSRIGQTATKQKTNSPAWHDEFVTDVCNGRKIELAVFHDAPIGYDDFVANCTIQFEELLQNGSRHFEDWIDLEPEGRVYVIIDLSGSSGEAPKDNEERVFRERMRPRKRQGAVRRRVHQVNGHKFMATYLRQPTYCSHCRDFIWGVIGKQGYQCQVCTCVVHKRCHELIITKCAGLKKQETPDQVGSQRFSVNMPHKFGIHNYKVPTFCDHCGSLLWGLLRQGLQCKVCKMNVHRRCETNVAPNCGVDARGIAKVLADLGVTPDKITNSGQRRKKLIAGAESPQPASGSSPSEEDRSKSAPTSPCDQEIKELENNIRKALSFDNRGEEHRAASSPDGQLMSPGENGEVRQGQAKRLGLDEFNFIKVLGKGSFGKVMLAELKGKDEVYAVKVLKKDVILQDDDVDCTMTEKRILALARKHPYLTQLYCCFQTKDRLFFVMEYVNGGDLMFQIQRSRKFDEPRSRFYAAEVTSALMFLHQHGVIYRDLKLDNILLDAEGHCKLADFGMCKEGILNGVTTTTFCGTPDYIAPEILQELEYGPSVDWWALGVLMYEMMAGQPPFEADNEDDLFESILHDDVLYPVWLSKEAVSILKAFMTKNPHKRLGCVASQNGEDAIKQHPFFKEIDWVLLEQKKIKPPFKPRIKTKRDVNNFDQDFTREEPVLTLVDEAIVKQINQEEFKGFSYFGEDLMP

[13] = biological target: Protein kinase C delta type (Homo sapiens, UniProt Q05655); assay: Inhibition of [3H]PDBu binding to PKCdelta-C1B domain peptide
[14] = biological target: Protein kinase C alpha type (Homo sapiens, UniProt P17252); assay: Inhibition of [3H]PDBu binding to PKCalpha-C1A domain peptide
[15] = biological target: Protein kinase C eta type (Homo sapiens, UniProt P24723); assay: Inhibition of [3H]PDBu binding to PKCeta-C1B domain peptide
[16] = system: HeLa; assay: Induction of sensitization of human HeLa cells to staurosporine-induced apoptosis assessed as induction DNA fragmentation at 160 nM after 24 hrs by propidium iodide-staining based FACS assay; type: functional, cell-based; method in brief: as §2
[17] = system: HeLa; assay: Induction of sensitization of human HeLa cells to camptothecin-induced apoptosis assessed as induction DNA fragmentation at 160 nM after 24 hrs by propidium iodide-staining based FACS assay; type: functional, cell-based; method in brief: as §2

E3 ubiquitin-protein ligase XIAP (Homo sapiens), sequence (P98170 whole entry, the tested form may be a part): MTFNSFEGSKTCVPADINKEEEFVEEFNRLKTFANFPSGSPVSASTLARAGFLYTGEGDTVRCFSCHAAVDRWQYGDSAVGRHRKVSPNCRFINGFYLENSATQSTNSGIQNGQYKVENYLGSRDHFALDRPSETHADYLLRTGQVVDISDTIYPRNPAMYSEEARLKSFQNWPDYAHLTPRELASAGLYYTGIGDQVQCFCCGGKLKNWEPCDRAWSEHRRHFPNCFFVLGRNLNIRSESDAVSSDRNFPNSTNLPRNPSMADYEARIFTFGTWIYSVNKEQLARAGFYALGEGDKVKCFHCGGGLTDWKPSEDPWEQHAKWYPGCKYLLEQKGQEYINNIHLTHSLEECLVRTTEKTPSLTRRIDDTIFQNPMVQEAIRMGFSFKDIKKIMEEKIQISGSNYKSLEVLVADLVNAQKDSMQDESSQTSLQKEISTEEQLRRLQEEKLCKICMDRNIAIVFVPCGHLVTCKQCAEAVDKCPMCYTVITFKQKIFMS
Protein kinase C eta type, sequence (P24723 whole entry, the tested form may be a part): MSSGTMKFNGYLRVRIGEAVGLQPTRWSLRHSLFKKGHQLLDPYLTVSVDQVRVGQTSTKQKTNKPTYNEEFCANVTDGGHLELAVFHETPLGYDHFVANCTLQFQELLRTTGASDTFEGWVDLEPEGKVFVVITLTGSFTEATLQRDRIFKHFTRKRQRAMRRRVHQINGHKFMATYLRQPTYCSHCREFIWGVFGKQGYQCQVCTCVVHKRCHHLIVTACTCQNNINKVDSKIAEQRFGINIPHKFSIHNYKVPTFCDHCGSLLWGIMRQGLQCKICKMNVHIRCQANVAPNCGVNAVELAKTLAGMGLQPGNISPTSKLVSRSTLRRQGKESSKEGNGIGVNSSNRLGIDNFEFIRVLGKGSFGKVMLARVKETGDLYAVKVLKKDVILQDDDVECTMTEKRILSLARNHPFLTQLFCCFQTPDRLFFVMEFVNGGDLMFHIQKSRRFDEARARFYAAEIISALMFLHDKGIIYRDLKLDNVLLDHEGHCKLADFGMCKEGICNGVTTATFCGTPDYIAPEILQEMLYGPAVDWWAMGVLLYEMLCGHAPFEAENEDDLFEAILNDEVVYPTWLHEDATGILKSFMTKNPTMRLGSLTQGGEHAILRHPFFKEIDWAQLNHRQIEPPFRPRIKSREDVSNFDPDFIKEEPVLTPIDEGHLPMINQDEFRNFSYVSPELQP
Protein kinase C delta type, sequence (Q05655 whole entry, the tested form may be a part): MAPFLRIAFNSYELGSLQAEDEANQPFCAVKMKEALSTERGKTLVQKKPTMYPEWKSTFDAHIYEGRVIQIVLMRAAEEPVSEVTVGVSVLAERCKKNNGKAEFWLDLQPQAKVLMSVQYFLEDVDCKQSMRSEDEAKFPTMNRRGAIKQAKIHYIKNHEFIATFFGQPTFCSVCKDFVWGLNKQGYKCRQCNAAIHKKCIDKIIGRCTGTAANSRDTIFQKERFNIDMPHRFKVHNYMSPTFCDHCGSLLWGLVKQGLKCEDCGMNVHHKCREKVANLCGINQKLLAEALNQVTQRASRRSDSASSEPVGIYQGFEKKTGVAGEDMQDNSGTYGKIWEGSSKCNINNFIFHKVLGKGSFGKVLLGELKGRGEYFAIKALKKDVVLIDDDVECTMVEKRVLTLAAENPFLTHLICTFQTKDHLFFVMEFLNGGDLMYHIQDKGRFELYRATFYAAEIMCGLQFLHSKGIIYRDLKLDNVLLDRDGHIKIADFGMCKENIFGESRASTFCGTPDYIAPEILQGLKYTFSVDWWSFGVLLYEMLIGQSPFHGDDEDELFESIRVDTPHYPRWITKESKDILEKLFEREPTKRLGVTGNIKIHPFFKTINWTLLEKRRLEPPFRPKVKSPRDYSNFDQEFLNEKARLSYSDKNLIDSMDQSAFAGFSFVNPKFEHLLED
Protein kinase C beta type, sequence (P05771 whole entry, the tested form may be a part): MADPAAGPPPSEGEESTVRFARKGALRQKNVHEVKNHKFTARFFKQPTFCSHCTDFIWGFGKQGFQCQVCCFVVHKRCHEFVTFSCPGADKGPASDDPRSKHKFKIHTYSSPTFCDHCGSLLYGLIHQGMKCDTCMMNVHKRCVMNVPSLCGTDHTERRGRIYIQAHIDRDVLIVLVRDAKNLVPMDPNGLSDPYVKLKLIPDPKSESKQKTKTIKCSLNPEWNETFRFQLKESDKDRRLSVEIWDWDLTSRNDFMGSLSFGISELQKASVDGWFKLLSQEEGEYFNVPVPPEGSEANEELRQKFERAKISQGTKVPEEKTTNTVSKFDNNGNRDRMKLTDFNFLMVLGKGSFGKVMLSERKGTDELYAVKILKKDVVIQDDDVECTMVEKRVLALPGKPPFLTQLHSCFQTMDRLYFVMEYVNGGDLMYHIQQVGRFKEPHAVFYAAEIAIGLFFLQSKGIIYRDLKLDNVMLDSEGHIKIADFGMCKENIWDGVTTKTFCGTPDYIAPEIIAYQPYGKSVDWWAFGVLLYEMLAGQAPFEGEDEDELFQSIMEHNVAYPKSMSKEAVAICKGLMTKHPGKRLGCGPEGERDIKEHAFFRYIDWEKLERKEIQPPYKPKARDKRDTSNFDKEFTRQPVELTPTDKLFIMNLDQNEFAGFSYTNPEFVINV

COC(=O)C[C@H](NC(=O)[C@H](C)NC(=O)[C@@H](NC(=O)OCc1ccccc1)C(C)C)C(=O)CF (Cbz-Val-Ala-Asp(OMe)-CH2F)
Activity [1]: inactive
Activity [2]: inactive

C=C[C@]1(C)CC[C@@](C)(C(C)C)c2cc3c4c(c[nH]c4c21)C[C@@H](CO)NC(=O)[C@H](C(C)C)N3C
Activity [3]: inactive
inhibition [4]: inactive
inhibition [5]: inactive
Activity [6]: inactive
Activity [7]: Active

C=C[C@@]1(C)CC[C@](C)(C(C)C)c2cc3c4c(c[nH]c4c21)CC(=O)NC(=O)[C@H](C(C)C)N3C
Activity [8]: Active
Activity [9]: Active
pKi [10]: 6.18
pKi [11]: 6.14
pKi [12]: 6.32
Activity [3]: Active
pKi [13]: 7.06
inhibition [4]: Active
inhibition [5]: Active
pKi [14]: 6.22
pKi [15]: 6.44
Activity [6]: Active
inhibition [7]: inactive

CCCCCCCCCCCCCC(=O)O[C@@H]1[C@@H](C)[C@@]2(O)[C@@H](C=C(CO)C[C@]3(O)C(=O)C(C)=C[C@@H]23)[C@@H]2C(C)(C)[C@]12OC(C)=O
Activity [16]: inactive
Activity [17]: inactive
